High-throughput results deposited in PubChem by The Scripps Research Institute Molecular Screening Center.
OXTR ag = human OXTR agonism. P30559. CHO-OTR cells, Fluo-8 calcium fluorescence; normalized: DMSO 0%, oxytocin 100%. activation, % at 3 µM. 320,000 compounds, 0.32% hits;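 active = activation above the mean of all tested compounds plus 3 SD, cutoff set per screening run, cut at about 20% in these data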;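 note: peak over basal fluorescence ratio from a 100 s FLIPR kinetic read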
OX1R antag-1 = antagonists of human orexin 1 receptor (OX1R); OX1R-expressing cells, FRET antagonist read-out; 330,000 compounds, 1.8% hits; inhibition, % at 6.6 µM; O43613; in the data active = inhibition mostly above about 38%, no sharp cut-off; inactive = mostly below about 40%
OX1R antag-2 = human HCRTR1 antagonism; O43613; CHO/OX1R cells, Fluo-8 calcium fluorescence, orexin A; inhibition, % at 5 µM; 330,000 compounds, 0.43% hits;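 active = inhibition above its plate's threshold, mean inhibition of all tested compounds on the plate plus 3 SD, cut at about 37% in these data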
CHO parental Ca = counter-screen: ATP calcium response change in parental CHO cells | parental CHO-K1, ATP-induced calcium, Fluo-8 fluorescence | inhibition, % at 5.6 µM | 330,000 compounds, 0.63% hits | AID 463079;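 active = inhibition above that plate's mean sample inhibition plus 3 SD, cut at about 26% in these data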
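material = parental CHO cells | also added = ATP as calcium-mobilizing challenge | dosing = single point at 5.6 µM | detection = intracellular calcium via Fluo-8 no-wash fluorescent dye | read-out = % inhibition | benchmarks = low control ATP plus DMSO, high control DMSO only | repeats = one well per compound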
V1aR counter = counter-screen for oxytocin receptor agonists: human V1a receptor agonists | CHO-V1R cells, Fluo-8 calcium fluorescence, agonist mode; 0% DMSO, 100% 3 nM vasopressin | activation, % at 3 µM | 320,000 compounds, 0.25% hits;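 active = activation above the mean activation of all tested compounds plus 3 SD, per screening run, cut at about 20% in these data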;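 note: signal is peak over basal fluorescence ratio across a 100 second FLIPR read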
Target sequence (P37288 whole entry, looked up): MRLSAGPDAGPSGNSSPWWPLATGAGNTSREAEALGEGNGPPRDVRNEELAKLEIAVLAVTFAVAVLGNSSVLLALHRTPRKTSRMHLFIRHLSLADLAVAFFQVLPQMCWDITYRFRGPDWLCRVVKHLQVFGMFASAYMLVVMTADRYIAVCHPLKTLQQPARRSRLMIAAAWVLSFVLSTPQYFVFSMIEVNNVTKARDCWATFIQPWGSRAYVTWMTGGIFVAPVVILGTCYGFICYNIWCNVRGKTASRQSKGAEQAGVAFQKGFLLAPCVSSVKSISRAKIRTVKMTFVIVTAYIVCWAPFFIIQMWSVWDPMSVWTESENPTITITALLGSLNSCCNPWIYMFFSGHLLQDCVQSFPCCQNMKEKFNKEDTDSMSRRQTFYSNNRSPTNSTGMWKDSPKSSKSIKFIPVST
OXTR potentiate = potentiates the human oxytocin receptor response; P30559; CHO-OTR cells, Fluo-8 calcium fluorescence, potentiator mode; 0% = oxytocin EC15, 100% = EC100; activation, % at 3 µM; 320,000 compounds, 0.061% hits;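 active = activation above that plate's cutoff, the mean activation of tested compounds plus 3 SD, cut at about 6.6% in these data, passing the limit was not always enough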
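System: human OTR in CHO cells; Also added: sub-maximal oxytocin, roughly EC15; Timing: compound 6 min at room temperature before oxytocin, 100 s read; Technique: Fluo-8 intracellular calcium fluorescence, ex 470-495, em 515-575 nm; Controls: oxytocin EC15 low and EC100 high; Replication: singlicate.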
OX1R HTRF conf = confirmation of human orexin 1 receptor antagonists, HTRF format; OX1R-expressing cells, HTRF antagonist assay; shares compounds with OX1R antag-1; AID 492964; 1,800 compounds, 49% hits; inhibition, % at 6.6 µM; in the data active = inhibition above about 55%;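 note: CHO cells expressing OX1R stimulated with orexin A at about EC80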
CHO-K1 HTRF = counter-screen: parental CHO-K1 HTRF response. AID 493232. parental CHO-K1 cells, HTRF counterscreen. inhibition, % at 6.6 µM. 1,800 compounds, 48% hits. shares compounds with OX1R antag-1; in the data active = inhibition above about 17%
Of the large screens only hits and unclear results are named; the others gave an inactive call (follow-up assays come after a bar, where shown). This is a sample that favours compounds with a hit; in the whole collection about 2.6% have one here.

Cc1c(C)c2ccc(OCC(=O)N3C[C@H]4C[C@@H](C3)c3cccc(=O)n3C4)cc2oc1=O	none
CCN1C(=O)/C(=C/c2ccc(N(CC)CC)cc2OC)C(=O)NC1=S	none
CC(=O)N1CN2CN(C(C)=O)CC(C(=O)c3ccc([N+](=O)[O-])cc3)(C2)C1	OX1R antag-1 93.4 | OX1R HTRF conf 58.5 | CHO-K1 HTRF 52.4
O=C1NC(=O)C(=Cc2ccc(Sc3ccccc3)o2)C(=O)N1	none
CCc1nnc(NC(=O)CCc2nc(C3=CCN(C)CC3)no2)s1	OX1R antag-1 98.2 | OX1R HTRF conf inactive | CHO-K1 HTRF inactive
Cc1cccc(NC(=O)COC(=O)c2cc(C)n(C3CC3)c2C)c1	none
CCCCCCC[n+]1ccc(-c2cc[n+](CCCCCCC)cc2)cc1	OX1R antag-1 140.1 | OX1R HTRF conf 60.3 | CHO-K1 HTRF 91.5
O=C1NC(=O)C(=Cc2ccc(N3CCOCC3)o2)C(=O)N1	OX1R antag-1 92.2 | OX1R HTRF conf inactive | CHO-K1 HTRF 99.2
Cc1ccc(C(=O)O)cc1N=Nc1c(O)[nH]c(=O)[nH]c1=O	OX1R antag-1 154.1 | OX1R HTRF conf 57.5 | CHO-K1 HTRF 100.7
C[C@]12CCC(=O)C[C@H]1CC[C@@H]1[C@@H]2CC[C@]2(C)C(=O)CC[C@@H]12	none
CC(C)c1ccc(N=Nc2c(O)[nH]c(=O)[nH]c2=O)cc1	none
O=C(O)c1cccc(N=Nc2c(O)[nH]c(=O)[nH]c2=O)c1	OX1R antag-1 137.7 | OX1R HTRF conf 61.8 | CHO-K1 HTRF 92.3
O=C1OC(c2ccc([N+](=O)[O-])cc2)=N/C1=C/N1CC2CC(C1)c1cccc(=O)n1C2 (stereo not given)	OX1R antag-1 80.4 | OX1R HTRF conf inactive | CHO-K1 HTRF 17.7
Cn1cccc1CN1CCN(C(=O)COc2ccccc2)CC1	none
CC(NCc1ccc(Cl)c(Cl)c1)C(O)c1ccccc1 (stereo not given)	none
